Test results reported in ChEMBL document CHEMBL3593182, “Phytochemical Investigation of the Constituents Derived from the Australian Plant Macropidia fuliginosa” (2015).
Calls of active or inactive are those of the source.

What was measured:
Escherichia coli [1] = assay: Antimicrobial activity against Escherichia coli ATCC 25922 assessed as zone of inhibition at 1724 uM incubated overnight at 37 degC; type: functional; conditions: read-out: IZ
In short: (§1)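 Pure isolates screened against a panel of five bacteria and one fungus, each at a single concentration within 1639–5230 μM. A commercial antibiotic and antifungal agent were tested in parallel as references. Growth inhibition was recorded as the zone of inhibition.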

Staphylococcus aureus [2] = assay: Antimicrobial activity against Staphylococcus aureus ATCC 25923 assessed as zone of inhibition at 1724 uM incubated overnight at 37 degC; type: functional, organism-based; in short: as §1
Staphylococcus aureus [3] = assay: Antimicrobial activity against methicillin-resistant Staphylococcus aureus 344/2-32 assessed as zone of inhibition at 1724 uM incubated overnight at 37 degC; type: functional, organism-based
Pseudomonas aeruginosa [4] = assay: Antimicrobial activity against Pseudomonas aeruginosa ATCC 27853 assessed as zone of inhibition at 1724 uM incubated overnight at 37 degC; type: functional; conditions: read-out: IZ; in short: as §1
Streptococcus pyogenes [5] = assay: Antimicrobial activity against Streptococcus pyogenes 345/1 assessed as zone of inhibition at 1724 uM incubated overnight at 37 degC; type: functional; conditions: read-out: IZ; in short: as §1
Candida albicans [6] = assay: Antimicrobial activity against Candida albicans ATCC 10231 assessed as zone of inhibition at 1724 uM incubated overnight at 37 degC; type: functional, organism-based; in short: as §1
Escherichia coli [7] = assay: Antimicrobial activity against Escherichia coli ATCC 25922 assessed as zone of inhibition at 1639 uM incubated overnight at 37 degC; type: functional, organism-based; in short: as §1
Staphylococcus aureus [8] = assay: Antimicrobial activity against Staphylococcus aureus ATCC 25923 assessed as zone of inhibition at 1639 uM incubated overnight at 37 degC; type: functional, organism-based; in short: as §1
Staphylococcus aureus [9] = assay: Antimicrobial activity against methicillin-resistant Staphylococcus aureus 344/2-32 assessed as zone of inhibition at 1639 uM incubated overnight at 37 degC; type: functional, organism-based
Pseudomonas aeruginosa [10] = assay: Antimicrobial activity against Pseudomonas aeruginosa ATCC 27853 assessed as zone of inhibition at 1639 uM incubated overnight at 37 degC; type: functional, organism-based; in short: as §1
Streptococcus pyogenes [11] = assay: Antimicrobial activity against Streptococcus pyogenes 345/1 assessed as zone of inhibition at 1639 uM incubated overnight at 37 degC; type: functional, organism-based; in short: as §1
Candida albicans [12] = assay: Antimicrobial activity against Candida albicans ATCC 10231 assessed as zone of inhibition at 1639 uM incubated overnight at 37 degC; type: functional, organism-based; in short: as §1
Escherichia coli [13] = assay: Antimicrobial activity against Escherichia coli ATCC 25922 assessed as zone of inhibition at 3675 uM incubated overnight at 37 degC; type: functional, organism-based; in short: as §1
Staphylococcus aureus [14] = assay: Antimicrobial activity against Staphylococcus aureus ATCC 25923 assessed as zone of inhibition at 3675 uM incubated overnight at 37 degC; type: functional, organism-based; in short: as §1
Staphylococcus aureus [15] = assay: Antimicrobial activity against methicillin-resistant Staphylococcus aureus 344/2-32 assessed as zone of inhibition at 3675 uM incubated overnight at 37 degC; type: functional, organism-based
Pseudomonas aeruginosa [16] = assay: Antimicrobial activity against Pseudomonas aeruginosa ATCC 27853 assessed as zone of inhibition at 3675 uM incubated overnight at 37 degC; type: functional, organism-based; in short: as §1
Streptococcus pyogenes [17] = assay: Antimicrobial activity against Streptococcus pyogenes 345/1 assessed as zone of inhibition at 3675 uM incubated overnight at 37 degC; type: functional, organism-based
Candida albicans [18] = assay: Antimicrobial activity against Candida albicans ATCC 10231 assessed as zone of inhibition at 3675 uM incubated overnight at 37 degC; type: functional, organism-based; in short: as §1
Escherichia coli [19] = assay: Antimicrobial activity against Escherichia coli ATCC 25922 assessed as zone of inhibition at 3875 uM incubated overnight at 37 degC; type: functional, organism-based; in short: as §1
Staphylococcus aureus [20] = assay: Antimicrobial activity against Staphylococcus aureus ATCC 25923 assessed as zone of inhibition at 3875 uM incubated overnight at 37 degC; type: functional; conditions: read-out: IZ; in short: as §1
Staphylococcus aureus [21] = assay: Antimicrobial activity against methicillin-resistant Staphylococcus aureus 344/2-32 assessed as zone of inhibition at 3875 uM incubated overnight at 37 degC; type: functional, organism-based
Pseudomonas aeruginosa [22] = assay: Antimicrobial activity against Pseudomonas aeruginosa ATCC 27853 assessed as zone of inhibition at 3875 uM incubated overnight at 37 degC; type: functional; conditions: read-out: IZ; in short: as §1
Streptococcus pyogenes [23] = assay: Antimicrobial activity against Streptococcus pyogenes 345/1 assessed as zone of inhibition at 3875 uM incubated overnight at 37 degC; type: functional, organism-based
Candida albicans [24] = assay: Antimicrobial activity against Candida albicans ATCC 10231 assessed as zone of inhibition at 3875 uM incubated overnight at 37 degC; type: functional, organism-based; in short: as §1
Escherichia coli [25] = assay: Antimicrobial activity against Escherichia coli ATCC 25922 assessed as zone of inhibition at 2450 uM incubated overnight at 37 degC; type: functional, organism-based; in short: as §1
Staphylococcus aureus [26] = assay: Antimicrobial activity against Staphylococcus aureus ATCC 25923 assessed as zone of inhibition at 2450 uM incubated overnight at 37 degC; type: functional, organism-based; in short: as §1
Staphylococcus aureus [27] = assay: Antimicrobial activity against methicillin-resistant Staphylococcus aureus 344/2-32 assessed as zone of inhibition at 2450 uM incubated overnight at 37 degC; type: functional, organism-based
Pseudomonas aeruginosa [28] = assay: Antimicrobial activity against Pseudomonas aeruginosa ATCC 27853 assessed as zone of inhibition at 2450 uM incubated overnight at 37 degC; type: functional, organism-based; in short: as §1
Streptococcus pyogenes [29] = assay: Antimicrobial activity against Streptococcus pyogenes 345/1 assessed as zone of inhibition at 2450 uM incubated overnight at 37 degC; type: functional, organism-based; in short: as §1
Candida albicans [30] = assay: Antimicrobial activity against Candida albicans ATCC 10231 assessed as zone of inhibition at 2450 uM incubated overnight at 37 degC; type: functional, organism-based; in short: as §1
Escherichia coli [31] = assay: Antimicrobial activity against Escherichia coli ATCC 25922 assessed as zone of inhibition at 3649 uM incubated overnight at 37 degC; type: functional, organism-based; in short: as §1
Staphylococcus aureus [32] = assay: Antimicrobial activity against Staphylococcus aureus ATCC 25923 assessed as zone of inhibition at 3649 uM incubated overnight at 37 degC; type: functional, organism-based; in short: as §1
Staphylococcus aureus [33] = assay: Antimicrobial activity against methicillin-resistant Staphylococcus aureus 344/2-32 assessed as zone of inhibition at 3649 uM incubated overnight at 37 degC; type: functional, organism-based
Pseudomonas aeruginosa [34] = assay: Antimicrobial activity against Pseudomonas aeruginosa ATCC 27853 assessed as zone of inhibition at 3649 uM incubated overnight at 37 degC; type: functional; conditions: read-out: IZ; in short: as §1
Streptococcus pyogenes [35] = assay: Antimicrobial activity against Streptococcus pyogenes 345/1 assessed as zone of inhibition at 3649 uM incubated overnight at 37 degC; type: functional, organism-based
Candida albicans [36] = assay: Antimicrobial activity against Candida albicans ATCC 10231 assessed as zone of inhibition at 3649 uM incubated overnight at 37 degC; type: functional, organism-based; in short: as §1

O=C(/C=C/c1ccc(O)cc1)OC[C@H]1O[C@@H](Oc2cc(O)cc3c2C(=O)CC(c2ccc(O)cc2)O3)[C@H](O)[C@@H](O)[C@@H]1O (stereo partly specified)
1 mm: zone of inhibition at 1724 µM (Escherichia coli [1]) | zone of inhibition at 1724 µM (Streptococcus pyogenes [5])
inactive: inhibition zone (IZ) (Staphylococcus aureus [2]) | inhibition zone (IZ) (Staphylococcus aureus [3]) | inhibition zone (IZ) (Candida albicans [6])
10 mm: zone of inhibition at 1724 µM (Pseudomonas aeruginosa [4])

C[C@@H]1O[C@@H](OC[C@H]2O[C@@H](Oc3c(-c4ccc(O)c(O)c4)oc4cc(O)cc(O)c4c3=O)[C@H](O)[C@@H](O)[C@@H]2O)[C@H](O)[C@H](O)[C@H]1O
inactive: inhibition zone (IZ) (Escherichia coli [7]) | inhibition zone (IZ) (Staphylococcus aureus [8]) | inhibition zone (IZ) (Staphylococcus aureus [9]) | inhibition zone (IZ) (Pseudomonas aeruginosa [10]) | inhibition zone (IZ) (Streptococcus pyogenes [11]) | inhibition zone (IZ) (Candida albicans [12])

O=C1C(O)=Cc2cccc3ccc(-c4ccccc4)c1c23
inactive: inhibition zone (IZ) (Escherichia coli [13]) | inhibition zone (IZ) (Staphylococcus aureus [14]) | inhibition zone (IZ) (Staphylococcus aureus [15]) | inhibition zone (IZ) (Pseudomonas aeruginosa [16]) | inhibition zone (IZ) (Streptococcus pyogenes [17]) | inhibition zone (IZ) (Candida albicans [18])

O=C1C(=O)c2c(-c3ccccc3)ccc3cccc1c23
1 mm: zone of inhibition at 3875 µM (Pseudomonas aeruginosa [22])
2 mm: zone of inhibition at 3875 µM (Staphylococcus aureus [20])
inactive: inhibition zone (IZ) (Escherichia coli [19]) | inhibition zone (IZ) (Staphylococcus aureus [21]) | inhibition zone (IZ) (Streptococcus pyogenes [23]) | inhibition zone (IZ) (Candida albicans [24])

COC(OC)c1cc(O)c2c(-c3cc(O)cc(O)c3)c(-c3ccc(O)cc3)oc2c1
inactive: inhibition zone (IZ) (Escherichia coli [25]) | inhibition zone (IZ) (Staphylococcus aureus [26]) | inhibition zone (IZ) (Staphylococcus aureus [27]) | inhibition zone (IZ) (Pseudomonas aeruginosa [28]) | inhibition zone (IZ) (Streptococcus pyogenes [29]) | inhibition zone (IZ) (Candida albicans [30])

O=C1OC(=O)c2c(-c3ccccc3)ccc3cccc1c23
inactive: inhibition zone (IZ) (Escherichia coli [31]) | inhibition zone (IZ) (Staphylococcus aureus [32]) | inhibition zone (IZ) (Staphylococcus aureus [33]) | inhibition zone (IZ) (Streptococcus pyogenes [35]) | inhibition zone (IZ) (Candida albicans [36])
2 mm: zone of inhibition at 3649 µM (Pseudomonas aeruginosa [34])
